The term MIC denotes the lowest concentration that inhibits growth of the organism. What is called pKi is −log10 of the Ki, conventionally taken in molar units. High values mean a low Ki, low ones a high Ki.

The subject of data set [1] is Staphylococcus aureus. Description: Antibiotic activity against methicillin-resistant Staphylococcus aureus MW2-USA400 assessed as inhibition of bacterial growth incubated for 16 hrs by microtiter broth dilution method. Type of data set: functional. The method in brief: (§1)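 Microtiter broth dilution assay in liquid medium, run alongside MBC determination, against a Gram-positive panel; the MIC was read as growth inhibition.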

For data set [2], the system named is Staphylococcus aureus. Description: Antibiotic activity against methicillin-resistant Staphylococcus aureus IA116-USA100 assessed as inhibition of bacterial growth incubated for 16 hrs by microtiter broth dilution method. It counts as functional. In outline: as §1
Background: In broth dilution the organism is exposed to a series of concentrations in liquid medium.

The nature of data set [3]: Cytotoxicity against human A549 cells assessed as number of viable cells at 100 uM incubated for 24 hrs by calcein-AM and ethidium homodimer-1 staining based flow cytometry. Type of data set: toxicity, cell-based. The note with it: read-out: Activity. In outline:
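A549 human lung epithelial carcinoma cells were incubated with compound at up to 100 μM and stained with calcein-AM and ethidium homodimer-1. Viable and dead fractions were determined by confocal microscopy and flow cytometry, against a vehicle control.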

Data set [4] concerns Staphylococcus aureus. Description: Bacteriostatic activity against methicillin-resistant Staphylococcus aureus MN8-USA200 assessed as inhibition of bacterial growth by microtiter broth dilution method. It counts as functional, organism-based.
The test system of data set [5] is Pseudomonas aeruginosa. Description: Bacteriostatic activity against Pseudomonas aeruginosa PA01 assessed as inhibition of bacterial growth by microtiter broth dilution method. Type of data set: functional, organism-based.
A short description of data set [6]: Inhibition of C-terminal His tagged Bacillus subtilis ClpY/ClpQ expressed in Escherichia coli BL21 (DE3) using Cbz-Gly-Gly-Leu-AMC as peptide substrate by Cheng-prusoff equation analysis. The method in brief: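 Recombinant purified B. subtilis ClpYQ was used for inhibition kinetics. Peptide hydrolysis of the fluorogenic substrate Cbz-GGL-AMC at 100 μM was followed over a range of compound concentrations to give a dose-response curve.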

Data set [7] relates to Staphylococcus aureus. Nature of the data set: Antibiotic activity against methicillin-resistant Staphylococcus aureus LAC-Fitz-USA300 assessed as inhibition of bacterial growth incubated for 16 hrs by microtiter broth dilution method. Type of data set: functional. The method in brief: as §1
Data set [8] concerns Staphylococcus aureus. Description: Inhibition of ClpX/ClpP activity in methicillin-resistant Staphylococcus aureus USA300 assessed as increase in urease activation incubated of overnight by phenol red dye based microplate reader analysis. In outline:
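Cell-based ClpXP readout in MRSA USA300 grown in Christensen's urea medium with phenol red indicator. ClpXP inhibition raises urease activity, which hydrolyses urea and releases ammonia, and the rising pH turns the medium from yellow to red. Minimum effective concentration (MEC) was taken as the lowest level that raised urease activity above background.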

The subject of data set [9] is Staphylococcus aureus. Description: Bacteriostatic activity against methicillin-resistant Staphylococcus aureus IA116-USA100 assessed as inhibition of bacterial growth by microtiter broth dilution method. Type of data set: functional, organism-based.
Data set [10] concerns Staphylococcus aureus. Nature of the data set: Antibiotic activity against methicillin-resistant Staphylococcus aureus MN8-USA200 assessed as inhibition of bacterial growth incubated for 16 hrs by microtiter broth dilution method. Type of data set: functional. In outline:
as §1

A short description of data set [11]: Toxicity in sheep RBC assessed as induction of hemolysis at 200 uM and measured after 1 hr relative to control. The note with it: sheep red blood cells, read-out: Activity. Type of data set: cell-based, Ovis aries, Erythrocyte. In outline:
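Hemolytic activity was measured as percent lysis of sheep erythrocytes, with compound tested up to 200 μM.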

In data set [12] the test system is Staphylococcus aureus. Nature of the data set: Bacteriostatic activity against methicillin-resistant Staphylococcus aureus LAC-Fitz-USA300 assessed as inhibition of bacterial growth by microtiter broth dilution method. It counts as functional, organism-based.
For data set [13], the system named is Enterococcus faecalis. Nature of the data set: Bacteriostatic activity against vancomycin resistant Enterococcus faecalis NJ3 assessed as inhibition of bacterial growth by microtiter broth dilution method. It counts as functional, organism-based.
Data set [14] concerns Staphylococcus aureus. Description: Bacteriostatic activity against methicillin-resistant Staphylococcus aureus MW2-USA400 assessed as inhibition of bacterial growth by microtiter broth dilution method. It counts as functional, organism-based.
Data set [15] has as its system Enterococcus faecalis. Nature of the data set: Antibiotic activity against vancomycin resistant Enterococcus faecalis NJ3 assessed as inhibition of bacterial growth incubated for 16 hrs by microtiter broth dilution method. It counts as functional. The method in brief:
as §1

Data set [16] deals with Pseudomonas aeruginosa. Description: Antibiotic activity against Pseudomonas aeruginosa PA01 assessed as inhibition of bacterial growth incubated for 16 hrs by microtiter broth dilution method. Type of data set: functional.
The subject of a further data set is Escherichia coli. Description: Antibiotic activity against Escherichia coli with delta.tolC mutation assessed as inhibition of bacterial growth by microtiter broth dilution method. Type of data set: functional, organism-based.
Data set [17] deals with Staphylococcus aureus. Description: Antibiotic activity against methicillin-resistant Staphylococcus aureus USA300 assessed as inhibition of bacterial growth incubated for 16 hrs in presence of BSA by microtiter broth dilution method. It counts as functional. In outline:
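MIC by microtiter broth dilution against MRSA USA300, with bovine serum albumin added to the medium to assess the effect of protein binding.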

pKi: −log10 of the molar value. ≈ marks a conversion by molar mass, not a printed value. Calls of active or inactive are those of the source. The rule behind the calls is not given here.

As to `CCCCCCc1c(O)c(Cl)cc2c1OC1(C2=O)C(Cl)=C(Cl)C(=O)N1CCc1ccccc1` (stereo unspecified), the MIC in the data set with Staphylococcus aureus [1] is 0.5 µg/mL (≈ 0.983 µM); with Staphylococcus aureus [2] it was 1 µg/mL (≈ 1.97 µM); in the data set with Staphylococcus aureus [7], 0.5 µg/mL (≈ 0.983 µM); in the data set with Staphylococcus aureus [10], 0.5 µg/mL (≈ 0.983 µM); with Enterococcus faecalis [15], 1 µg/mL (≈ 1.97 µM); in the data set on Pseudomonas aeruginosa [16], above 32 µg/mL. For the same molecule, the viability at 24 h, 100 µM in data set [3] was above 95%. The result with Staphylococcus aureus [4], in the data set with Pseudomonas aeruginosa [5], in the data set with Staphylococcus aureus [9], in the data set on Staphylococcus aureus [12], in the data set on Enterococcus faecalis [13] and in the data set with Staphylococcus aureus [14] was Active. Besides, in data set [6], the pKi was 6.39. Besides, the MEC in the data set on Staphylococcus aureus [8] is 0.25 µg/mL. Further, the hemolysis at 1 h, 200 µM in data set [11] is below 5%.

For `CCCCCCc1c(O)c(Cl)cc2c1OC1(C2=O)C(Cl)=C(Cl)C(=O)N1C` (stereo unspecified), the outcome in the data set with Escherichia coli, with Staphylococcus aureus [4], with Pseudomonas aeruginosa [5], in the data set with Staphylococcus aureus [9], in the data set on Staphylococcus aureus [12] and in the data set on Enterococcus faecalis [13] was Active. In addition, the result with Staphylococcus aureus [14] was Active. In addition, the MIC with Staphylococcus aureus [1] was 4 µg/mL (≈ 9.55 µM); with Staphylococcus aureus [2], 4 µg/mL (≈ 9.55 µM); in the data set with Staphylococcus aureus [7], 4 µg/mL (≈ 9.55 µM); in the data set with Staphylococcus aureus [10] it was 4 µg/mL (≈ 9.55 µM); in the data set on Staphylococcus aureus [17], above 32 µg/mL; with Enterococcus faecalis [15], 8 µg/mL (≈ 19.1 µM). Further, the MIC in the data set on Pseudomonas aeruginosa [16] was above 32 µg/mL. Besides, the viability at 24 h, 100 µM in [3] was above 95%. This molecule gave a pKi in [6] of 5.49. Further, the MEC in the data set on Staphylococcus aureus [8] came out at 1 µg/mL. Also, in [11], the hemolysis at 1 h, 200 µM is below 15%.

In the case of `CCCCCCc1c(O)c(Cl)cc2c1OC1(C2=O)C(Cl)=C(Cl)C(=O)N1CCCCCC` (stereo unspecified), the MIC with Staphylococcus aureus [1] amounted to 1 µg/mL (≈ 2.05 µM); with Staphylococcus aureus [2], 1 µg/mL (≈ 2.05 µM); in the data set on Staphylococcus aureus [7], 1 µg/mL (≈ 2.05 µM); in the data set on Staphylococcus aureus [10], 1 µg/mL (≈ 2.05 µM); in the data set with Staphylococcus aureus [17] it was 32 µg/mL; in the data set with Enterococcus faecalis [15], 2 µg/mL (≈ 4.09 µM). In addition, in the data set with Pseudomonas aeruginosa [16], the MIC is above 32 µg/mL. In data set [3], the viability at 24 h, 100 µM is above 95%. Also, the result in the data set on Staphylococcus aureus [4], in the data set with Pseudomonas aeruginosa [5], in the data set with Staphylococcus aureus [9], in the data set on Staphylococcus aureus [12], with Enterococcus faecalis [13] and with Staphylococcus aureus [14] was Active. The molecule also gave a pKi in data set [6] of 5.89. In addition, in the data set with Staphylococcus aureus [8], the MEC turned out to be 0.067 µg/mL. Also, in data set [11], the hemolysis at 1 h, 200 µM was below 5%.

The values are drawn from ChEMBL document CHEMBL5104117, “Armeniaspirol analogues with more potent Gram-positive antibiotic activity show enhanced inhibition of the ATP-dependent proteases ClpXP and ClpYQ” (RSC Med Chem, 2022).
